Bioassay records as filed in PubChem BioAssay.
Sampled rows, rich in hits. Any-hit rate of the full collection: about 4.6%.
OX1R antag-1 = antagonists of human orexin 1 receptor (OX1R). O43613. OX1R-expressing cells, FRET antagonist read-out. inhibition, % at 6.6 µM. actives 1.8% (n = 330,000). AID 485270; in the data active = inhibition mostly above about 38%, no sharp cut-off; inactive = mostly below about 40%
Target sequence (O43613 whole entry, looked up): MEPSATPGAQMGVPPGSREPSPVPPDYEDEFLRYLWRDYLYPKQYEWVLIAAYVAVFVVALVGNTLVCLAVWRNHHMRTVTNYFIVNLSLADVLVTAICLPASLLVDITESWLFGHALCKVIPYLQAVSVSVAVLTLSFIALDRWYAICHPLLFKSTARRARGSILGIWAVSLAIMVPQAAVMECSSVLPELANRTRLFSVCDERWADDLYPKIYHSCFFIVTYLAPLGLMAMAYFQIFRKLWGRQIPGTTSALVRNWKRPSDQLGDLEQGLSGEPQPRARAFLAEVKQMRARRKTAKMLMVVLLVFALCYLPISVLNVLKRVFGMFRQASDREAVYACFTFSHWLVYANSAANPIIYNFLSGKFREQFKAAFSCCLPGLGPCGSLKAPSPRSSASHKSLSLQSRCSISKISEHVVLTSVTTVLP
TAAR1 ag = agonists of human TAAR1; CHO RD-HGA16 TAAR1, Fluo-8 calcium fluorescence; vehicle wells 0%, saturating PEA agonist 100%; Q96RJ0; activation, % at 3 µM; actives 0.99% (n = 360,000);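 active = activation above the mean activation of all test compounds in the run plus 3 SD, cut at about 38% in these data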
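Test system: RD-HGA16 (CHO) cells co-expressing Gα16 and hTAAR1 / Benchmarks: DMSO vehicle as 0%, PEA at EC100 as 100% / Repeats: no replicates (n 1) / Measure: % activation from peak over basal fluorescence ratio, DMSO-to-PEA scaled / Timing: 17-24 h plating, Fluo-8 75 min 37 °C, 30 min RT / Technique: kinetic Fluo-8 calcium fluorescence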
TAAR1 antagonist = human TAAR1 antagonism. inhibition, % at 3 µM. CHO RD-HGA16 TAAR1, Fluo-8 calcium fluorescence, antagonist. actives 1.5% (n = 360,000). Q96RJ0;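 active = inhibition above a per-plate cutoff, the mean inhibition of test compounds on that plate plus 3 SD, cut at about 49% in these data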
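System: RD-HGA16 CHO cells with stable hTAAR1 and Gα16 | Probe or stimulus: EC80 β-phenethylamine stimulus | Dosing: 3 µM, single point | Times: Dye loading 75 min at 37 °C, then 30 min room temperature | Measured by: Fluo-8 calcium-sensitive fluorescence | Read-out basis: % inhibition of agonist calcium response | Replicates: n of 1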
OX1R antag-2 = blocks the human orexin 1 receptor; actives 0.43% (n = 330,000); CHO/OX1R cells, Fluo-8 calcium fluorescence, orexin A; inhibition, % at 5 µM; O43613;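 active = inhibition above its plate's threshold, mean inhibition of all tested compounds on the plate plus 3 SD, cut at about 37% in these data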
GPR7 antagonist = human neuropeptides B/W receptor 1 antagonism | P48145 | GPR7-expressing cells, fluorescence antagonist assay | inhibition, % at 4.4 µM | actives 1.1% (n = 290,000) | AID 1861; in the data active = inhibition above about 16%, passing the limit was not always enough;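 also: cells stimulated with the agonist NPW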
CHO parental Ca = counter-screen for OX1R antagonists: effect in parental CHO cells; parental CHO-K1, ATP-induced calcium, Fluo-8 fluorescence; inhibition, % at 5.6 µM; actives 0.63% (n = 330,000);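 active = inhibition above that plate's mean sample inhibition plus 3 SD, cut at about 26% in these data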
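Test system: parental CHO cells; detection: calcium-sensitive Fluo-8 fluorescence; evaluation: percent inhibition of calcium signal; also added: ATP as calcium-mobilizing challenge; repeats: one well per compound; control set: ATP-challenged DMSO wells low, unchallenged DMSO wells high; compound: single nominal dose of 5.6 µM per compound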
TAAR1 nonsel count = nonselective antagonism, TAAR1 counter-screen | shares compounds with TAAR1 antagonist | actives 77% (n = 2,400) | counterscreen cell line, calcium fluorescence, antagonist mode | inhibition, % at 3 µM; in the data active = inhibition above about 22%;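 also: CHO-Ga16 host cells stimulated with ATP at an EC80 level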
TAAR1 ant conf = confirmation of human TAAR1 antagonists; actives 40% (n = 2,400); TAAR1-expressing cells, fluorescence antagonist read-out; AID 651785; inhibition, % at 3 µM; shares compounds with TAAR1 antagonist; in the data active = inhibition above about 49%;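 also: CHO-Ga16 host cells challenged with agonist PEA near its EC80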
Ga16 ag counter = nonselective Ga16 agonism, counter-screen. actives 18% (n = 2,400). activation, % at 3 µM. Ga16-expressing cells, calcium fluorescence, agonist counterscreen. shares compounds with TAAR1 antagonist; in the data active = activation above about 12%
TAAR1 ag counter = activates human TAAR1 in antagonist counter-screen | shares compounds with TAAR1 antagonist | hTAAR1 cell line, fluorescence activation, agonist mode | activation, % at 3 µM | actives 2% (n = 2,400) | AID 651955; in the data active = activation above about 37%;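 also: CHO cells stably expressing TAAR1 with calcium dye readout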
Numbers stand for hits; - = inactive; . = no result shown.

SMILES	OX1R antag-1	TAAR1 ag	TAAR1 antagonist	OX1R antag-2	GPR7 antagonist	CHO parental Ca	TAAR1 nonsel count	TAAR1 ant conf	Ga16 ag counter	TAAR1 ag counter
COc1ccc(CN2CCN(C(c3ccc(F)cc3)c3ccc(F)cc3)CC2)c(OC)c1OC	-	-	56	-	.	-	-	-	-	-
O=C(NCCCCc1ccccc1)C1CC(c2ccc(C(F)(F)F)cc2)=NO1 (stereo not drawn)	-	-	84	-	.	-	23	-	-	-
CCCCOC(=O)Cn1c(-c2ccccc2)nc2ccccc2c1=O	-	-	-	-	-	-	.	.	.	.
Cc1cc(/C=N/Nc2ccc([N+](=O)[O-])cn2)c(C)n1-c1ccccc1	-	-	-	-	-	-	.	.	.	.
CCCCCc1c(-c2ccccc2F)ncn1CCc1ccccc1OC	.	-	60	.	.	.	39	59	21	48
Cn1c(CSCc2ccc(Cl)cc2)nnc1SCC(=O)Nc1nccs1	-	-	61	-	-	-	42	56	17	-
CNc1cncc(-c2ccc(OCCCN(C)C)nc2)n1	.	-	-	.	.	.	.	.	.	.
C=CCN1C(=O)c2n[nH]c(C(C)C)c2C1c1ccccc1 (stereo not drawn)	.	-	-	.	.	.	.	.	.	.
CC(C(=O)Nc1nc(-c2ccc(F)c(F)c2)cs1)N1C(=O)C2CC=CCC2C1=O (stereo not drawn)	-	-	78	-	.	-	45	60	-	-
O=C(Nc1nnc([C@@H]2C[C@H](O)[C@@H](CO)O2)s1)c1cccc(OC(F)(F)F)c1	.	-	-	.	.	.	.	.	.	.
O=C(OCCN1C(=O)c2cccc3c(N4CCOCC4)ccc(c23)C1=O)c1cc(Cl)cc(Cl)c1	.	.	.	.	-	.	.	.	.	.
O=C(/C=C\c1ccco1)Nc1nc(-c2ccccc2)cs1	-	-	-	-	-	-	.	.	.	.
O=C(Nc1nc(-c2nc3ccccc3s2)cs1)C1COc2ccccc2O1 (stereo not drawn)	-	-	60	-	-	-	26	-	-	-
CC(C)NC(=O)c1cc(C2CCCCN2S(=O)(=O)c2ccc(F)cc2F)on1 (stereo not drawn)	.	-	-	.	.	.	.	.	.	.
Cc1cc(C)n(-c2nc(Nc3ccccc3C(F)(F)F)nc(-n3nc(C)cc3C)n2)n1	-	-	92	62	-	42	42	70	13	-
Cn1c(N2CCN(C(c3ccccc3)c3ccccc3)CC2)nc2c1c(=O)[nH]c(=O)n2C	-	-	67	-	-	-	31	50	13	-
O=C(Cc1csc(NC(=O)Nc2cccc(Cl)c2)n1)NCc1ccccn1	-	-	65	-	.	-	29	-	-	-
COc1ccc(-c2cc(C(=O)Nc3c(C)n(C)n(-c4ccccc4)c3=O)c3ccccc3n2)cc1	-	-	58	-	-	-	26	-	-	-
CC1(C(=O)NC2CCCC2)CCC(=O)N1C1CCN(Cc2ccccc2)CC1 (stereo not drawn)	.	-	-	.	.	.	.	.	.	.
Cc1sc2ncnc(N3CCC(C(=O)NNC(=O)COc4ccc(Br)cc4)CC3)c2c1C	63	-	76	-	.	-	42	53	12	-
